# Assay outcomes from PubChem.
# ANO1 activ: activates or potentiates the mouse TMEM16A chloride channel | Q8BHY3 | HEK293 TMEM16A/YFP-H148Q/I152L, iodide quench fluorescence; active compounds read low | B-score at 10 µM | hit rate 0.3% among 340,000 | AID 623877;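 active = fluorescence-ratio B-score plate-corrected deviation score at least 3 library SD below zero, with starting fluorescence score within 5 deviations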;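 note: channel opened by trigger with iodide after compound preincubation; score built on the fluorescence ratio of max minus min over baseline; more negative score means more quench and so TMEM16A activation or potentiation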
# MC4R antagonist: blocks human MC4R cAMP signaling. P32245. AID 540295. inhibition, % at 6.5 µM. MC4R-expressing cells, MTII-stimulated cAMP, LANCE TR-FRET. hit rate 0.48% among 360,000;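 active = inhibition above its plate's cutoff, the mean of tested wells on that plate plus 3 SD, cut at about 29% in these data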
#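 System: U2OS cells stably expressing human melanocortin 4 receptor (MC4R). Reagent: Melanotan II challenge after compound preincubation. Doses: 6.5 µM. Times: 30-min compound, 1-h challenge, 1-h detection, room temperature. Measured by: TR-FRET with Eu-cAMP and labeled anti-cAMP, 671 nm. Replicates: singlicate.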
# TMEM16A inh: inhibitors of mouse TMEM16A calcium-activated chloride channel | normalized B-score (activity score, 25-100; higher = stronger inhibition) at 10 µM | HEK293 TMEM16A/YFP iodide influx fluorescence, ionomycin | hit rate 1.2% among 310,000 | AID 588511 | Q8BHY3;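 active = ratio plate-corrected score three or more library SD toward inhibition, starting fluorescence score within five deviations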;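 note: score derived from kinetic fluorescence span divided by baseline fluorescence per well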
# Beta cell apopt: beta cell apoptosis inhibition | INS-1E cytokine-induced death, ATP luminescence, 48 h; percent of positive-control rescue, neutral wells zero | protection from apoptosis, % (no concentration beside the values) | hit rate 0.8% among 300,000;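 active = Every replicate reaches about 75%, or at least half do and their mean reaches it too, limit read from the data; inconclusive = At least half of replicates reach the limit but their mean does not; inactive = Under half of replicates reach the limit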;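 note: higher means more ATP so stronger rescue from cytokine killing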
# MC4R ag barr: human MC4R agonism via beta-arrestin. AID 540308. U2OS MC4R beta-arrestin complementation, luminescence; percent of melanotan II response, DMSO zero. P32245. activation, % at 8.9 µM. hit rate 0.98% among 360,000;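 active = activation above a per-plate cutoff, the mean activation of sample wells on that plate plus 3 SD, cut at about 8% in these data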
# CSC inhib: blocks cancer stem cells. hit rate 1.1% among 300,000. inhibition, % at 7.5 µM. cancer stem cell-like cells viability, luminescence; in the data active = inhibition above about 75%; inconclusive = no clear call, values can overlap the other calls; tested in HMLE shEcad cells
# Hits are given with their value; – = inactive; ? = inconclusive; · = not tested or not shown. The list is not random: actives were taken first. Their share in the collection is about 3.8%.
SMILES,ANO1 activ,MC4R antagonist,TMEM16A inh,Beta cell apopt,MC4R ag barr,CSC inhib
CCCOC(=O)c1ccc(NC(=O)c2ccccc2OC)cc1,–,–,–,–,–,–
CCOC(=O)N/N=C/c1cn(Cc2ccc(Cl)cc2)c2ccccc12,–,–,–,–,8.8,–
c1ccc(CN2CCC(Nc3nc(-c4cccs4)nc4ccccc34)CC2)cc1,–,–,–,–,–,109.2
Cc1ccc2c(c1)NC(c1cccs1)C1=C(CC(C)(C)CC1=O)N2 (stereo unspecified),-5.06,–,–,–,–,–
COc1cc(/C=C/C(=O)c2ccc(NS(=O)(=O)c3ccc(C)cc3)cc2)cc(OC)c1O,-5.1,–,–,–,–,80
O=Nc1c(O)n(Cc2c(Cl)cccc2Cl)c2ccccc12,–,–,–,–,8.4,–
O=C(NNC(=S)Nc1cccc2ccccc12)c1cccc(Br)c1,–,–,25,–,–,–
COc1ccc(C2C(C#N)=C(N)Oc3c2sc2nc(C)cc(C)c32)cc1 (stereo unspecified),-7.1,–,–,–,–,–
CC(NC(=O)CNC(=O)c1ccccc1F)c1ccc(-n2ccnc2)cc1 (stereo unspecified),–,–,·,–,–,–
O=[N+]([O-])c1ccc(Oc2ccc(S(=O)(=O)N3CCCCC3)cc2)cc1,–,–,25,–,–,–
Brc1ccc(N/N=C(/N=Nc2nn[nH]n2)c2ccccc2)cc1,–,–,–,96,–,–
COC(=O)[C@@H]1Cc2c([nH]c3ccccc23)C(C)(C)N1C(=O)CCl,–,–,–,–,13,–
COc1cccc(/C=C/C(=O)c2ccc(NS(=O)(=O)c3ccc(C)cc3)cc2)c1,–,–,–,–,–,81
CO/N=C/c1ccc(N2CCN(C(=O)c3ccc(Cl)cc3Cl)CC2)c([N+](=O)[O-])c1,–,–,100,–,–,–
O=C(CCSc1ccc(Cl)cc1)N1CCN(c2ccc(O)cc2)CC1,–,–,–,–,–,106.2
OC(c1ccc(F)c(F)c1)c1ncc(-c2ccc(Cl)cc2)[nH]1 (stereo unspecified),·,–,·,·,–,·
CC(=O)c1ccc(NC(=O)COC(=O)/C=C/c2cccs2)cc1,–,–,·,–,–,–
COc1cc(CNC(=O)c2cc(-c3cc(F)ccc3OCC3CCCO3)n[nH]2)cc(OC)c1 (stereo unspecified),·,–,·,·,–,·
O=C(COC(=O)Cc1c(F)cccc1Cl)Nc1nnc(-c2ccccc2)o1,–,–,–,·,–,–
O=C1ON=C(c2ccc(Cl)cc2)/C1=C/c1ccc(O)cc1,·,·,–,–,·,79
O=C(CSc1nnnn1-c1ccc(Cl)cc1)NC(=O)Nc1ccc2c(c1)OCCO2,–,–,–,–,9.3,–
FC(F)(F)Oc1ccc(NC(=S)Nc2ccc(OC(F)(F)F)cc2)cc1,–,–,25,·,–,–
CCOC(=O)N1CCN(C2CCCN(C(=O)c3cccc(N(C)C)c3)C2)CC1 (stereo unspecified),–,–,–,–,–,–
COc1cc(OC)cc(C(=O)N[C@H](C(=O)OCC(=O)Nc2cccnc2Cl)C(C)C)c1,–,–,·,–,–,·
CCN(CC)CCCNC(=O)c1cc2c(-c3ccc(Cl)cc3)nn(C)c2s1,–,–,–,–,–,98.1
SMILES,ANO1 activ,MC4R antagonist,TMEM16A inh,Beta cell apopt,MC4R ag barr,CSC inhib
O=C(Nc1ccccc1F)c1ccc([N+](=O)[O-])s1,–,–,–,–,–,–
CCOC(=O)N1C(=O)[C@@](c2ccc(Cl)cc2)(C(C)C)N1C(=O)OCC,–,–,–,–,–,78
Cc1ccc(C)c(N2N=C(C(=O)N(CC(C)C)c3c(N)n(Cc4ccccc4)c(=O)[nH]c3=O)CCC2=O)c1,–,–,–,–,–,–
O=C(Nc1ccc(Cl)cc1)c1cc2c(cc1O)[nH]c1ccccc12,–,–,–,–,–,116
Cc1ccc(-c2nc3ccccc3s2)cc1NC(=O)c1ccc2c(c1)OCO2,–,38,–,–,–,–
O=C(O)CCCN1C(=O)/C(=C\C(Cl)=C\c2ccccc2)SC1=S,–,–,–,–,–,79
Cc1cccc(-c2nc(C#N)c(NC3CCCCC3)o2)c1,–,–,–,–,–,99
O=C(O)[C@H]1CCCC[C@H]1C(=O)Nc1ccc(S(=O)(=O)N2CCOCC2)cc1,–,–,–,–,–,·
CC(=O)c1ccc(-n2ccc(=O)cc2)cc1,–,–,–,–,–,–
CN1CCN(CCCNC(=O)c2cc3c(-c4ccc(Cl)cc4)nn(C)c3s2)CC1,–,–,–,·,–,·
COc1ccc(OCc2nnc(SC(C)C(=O)Nc3ccc(N4CCOCC4)cc3)n2C)cc1 (stereo unspecified),–,–,·,·,–,·
O=C(Nc1cccnc1)c1ccc(COc2ccccc2Br)cc1,–,–,–,–,–,90
CCC(c1nnnn1Cc1ccco1)N1CCN(c2cc(Cl)ccc2C)CC1 (stereo unspecified),–,–,–,–,–,94.3
FC(F)(F)c1ccc(Cl)c(Nc2nnc(-c3ccncc3)s2)c1,·,–,·,·,–,·
Cc1ccc(NC(=O)C2=NNC(=O)CC2)cc1S(=O)(=O)Nc1ccc(SC(F)F)cc1,–,–,·,–,–,·
O=C(N/N=C/c1cn(Cc2ccccc2)c2ccccc12)c1ccncc1,–,–,100,–,–,–
Cc1ccc2oc(-c3cccc(NC(=O)Cn4cnc5c(=O)n(C)c(=O)n(C)c54)c3)nc2c1,·,·,100,–,·,–
CCCOc1ccccc1OCC(=O)Nc1cccc(S(=O)(=O)NC2=NCCC2)c1,–,–,·,·,–,·
CN(Cc1nc(-c2ccc(Cl)cc2)no1)C(=O)c1ccc2c(c1)OCO2,–,–,25,–,–,–
Cc1ccc(NC(=O)Cn2c(O)c(N=NC(=O)c3ccncc3)c3ccccc32)cc1,–,–,–,–,–,–
CC(=O)NCCOc1nc(N2CCCCC2)nc(N2CCCCC2)n1,-7.01,–,–,–,–,–
CN(C(=O)c1ccc(Cl)c([N+](=O)[O-])c1)C1(C)CCS(=O)(=O)C1 (stereo unspecified),–,–,–,–,–,–
O=Nc1c(O)n(Cc2ccc(Cl)cc2)c2ccccc12,–,–,–,–,–,–
CCCN(CC1CC1)C(=O)CSc1ncnc2sc(C)c(C)c12,–,–,–,–,–,–
CN1CCN(c2nc(-c3cccnc3)nc3scc(-c4ccccc4)c23)CC1,–,–,–,–,–,–
Cc1nc2ccccn2c1C(=O)Nc1ccc(Cl)cc1,–,–,–,–,–,–
O=C(CSCc1cccc(Cl)c1)Nc1ccccc1-c1ccccc1,–,–,–,–,–,75
COc1cc(/C=C/C(=O)O)cc(S(=O)(=O)Nc2ccccc2C(=O)NCc2ccco2)c1OC,–,–,·,–,–,–
